Structures are written as SMILES.

In assay [1] the target is T1, 85/88 kDa calcium-independent phospholipase A2 (Homo sapiens) (UniProt O60733).
T1 sequence (whole entry): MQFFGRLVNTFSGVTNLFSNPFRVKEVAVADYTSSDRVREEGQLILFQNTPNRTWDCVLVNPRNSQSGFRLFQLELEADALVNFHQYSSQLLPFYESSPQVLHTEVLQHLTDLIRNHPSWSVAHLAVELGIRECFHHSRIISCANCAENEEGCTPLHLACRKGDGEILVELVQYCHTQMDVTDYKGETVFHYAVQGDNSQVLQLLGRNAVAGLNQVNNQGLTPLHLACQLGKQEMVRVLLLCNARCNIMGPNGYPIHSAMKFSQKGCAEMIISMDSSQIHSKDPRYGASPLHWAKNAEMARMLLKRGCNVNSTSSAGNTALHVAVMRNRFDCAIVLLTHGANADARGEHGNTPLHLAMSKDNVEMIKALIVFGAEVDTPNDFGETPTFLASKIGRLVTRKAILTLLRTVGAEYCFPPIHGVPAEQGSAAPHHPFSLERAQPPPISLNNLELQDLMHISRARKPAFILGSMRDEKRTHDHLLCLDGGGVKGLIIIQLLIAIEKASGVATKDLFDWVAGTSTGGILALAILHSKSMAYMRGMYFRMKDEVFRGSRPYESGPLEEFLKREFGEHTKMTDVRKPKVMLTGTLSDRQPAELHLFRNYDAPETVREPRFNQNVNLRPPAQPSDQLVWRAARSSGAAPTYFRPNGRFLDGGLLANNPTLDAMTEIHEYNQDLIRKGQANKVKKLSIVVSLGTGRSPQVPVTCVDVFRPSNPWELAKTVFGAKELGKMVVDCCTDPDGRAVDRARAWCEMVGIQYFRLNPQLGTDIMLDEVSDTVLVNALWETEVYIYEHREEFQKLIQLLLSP
The experiment in a line: Inhibition of human group VIA iPLA2 at 0.091 mol fraction using arachidonyl-1-14C PAPC by mixed micelles modified Dole assay. A digest of the protocol:
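Substrate micelles: 400 μM Triton X-100, 98.3 μM PAPC, 1.7 μM arachidonyl-1-14C PAPC. Buffer: 100 mM HEPES pH 7.5, 2 mM ATP, 4 mM DTT. Inhibitor tested at 0.091 mole fraction from a 5 mM DMSO stock; percent inhibition determined.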

Assay [2] addresses T2, Cytosolic phospholipase A2 (Homo sapiens) (UniProt P47712).
T2 sequence (whole entry): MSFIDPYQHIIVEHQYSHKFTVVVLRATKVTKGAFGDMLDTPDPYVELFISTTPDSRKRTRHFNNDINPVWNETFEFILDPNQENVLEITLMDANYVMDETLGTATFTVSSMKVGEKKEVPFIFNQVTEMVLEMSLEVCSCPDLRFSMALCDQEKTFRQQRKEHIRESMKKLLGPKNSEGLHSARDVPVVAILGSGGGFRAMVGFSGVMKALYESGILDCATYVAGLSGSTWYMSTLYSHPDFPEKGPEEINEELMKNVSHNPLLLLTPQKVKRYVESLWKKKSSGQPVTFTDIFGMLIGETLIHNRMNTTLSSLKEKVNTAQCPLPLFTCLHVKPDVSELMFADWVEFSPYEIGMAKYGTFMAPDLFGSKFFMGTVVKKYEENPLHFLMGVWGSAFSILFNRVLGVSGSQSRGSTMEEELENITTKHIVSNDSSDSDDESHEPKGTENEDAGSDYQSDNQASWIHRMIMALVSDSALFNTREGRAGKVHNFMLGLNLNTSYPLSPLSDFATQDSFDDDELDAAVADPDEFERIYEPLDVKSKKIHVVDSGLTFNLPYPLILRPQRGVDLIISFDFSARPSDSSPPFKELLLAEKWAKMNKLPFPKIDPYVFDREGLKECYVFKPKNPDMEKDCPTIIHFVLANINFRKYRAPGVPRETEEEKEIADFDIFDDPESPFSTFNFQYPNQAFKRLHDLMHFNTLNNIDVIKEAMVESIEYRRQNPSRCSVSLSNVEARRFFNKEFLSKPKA
The experiment in a line: Inhibition of human group IVA cPLA2 at 0.091 mol fraction using arachidonyl-1-14C PAPC by mixed micelles modified Dole assay. The method in brief:
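Buffer: 100 mM HEPES pH 7.5 with 90 μM CaCl2, 2 mM DTT and 0.1 mg/ml BSA. Inhibitor screened at 0.091 mole fraction, added from a 5 mM DMSO stock; percent inhibition recorded.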

The target in assay [3] is T3, Phospholipase A2 group V (Homo sapiens) (UniProt P39877).
T3 sequence (whole entry): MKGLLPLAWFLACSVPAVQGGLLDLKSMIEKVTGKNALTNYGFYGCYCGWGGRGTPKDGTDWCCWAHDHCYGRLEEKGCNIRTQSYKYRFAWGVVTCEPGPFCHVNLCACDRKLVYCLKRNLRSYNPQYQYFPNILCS
The experiment in a line: Inhibition of human group V sPLA2 at 0.091 mol fraction using arachidonyl-1-14C PAPC by mixed micelles modified Dole assay.

Assay [4] has as its target T1, 85/88 kDa calcium-independent phospholipase A2 (Homo sapiens). The experiment in a line: Inhibition of human group VIA iPLA2 using arachidonyl-1-14C PAPC by mixed micelles modified Dole assay. The method in brief: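 Run in the same micelle substrate (Triton X-100/PAPC/14C-PAPC) in 100 mM HEPES pH 7.5, 2 mM ATP and 4 mM DTT, on compounds showing over 95% inhibition in the screen. Percent inhibition plotted against log mole fraction; XI(50) and its error obtained by nonlinear regression.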

In the case of `O=C(CSCCc1ccc2ccccc2c1)C(F)(F)F`, the inhibition in assay [1] is 99%; in assay [2] it was 88%; in assay [3] it was 32%. Moreover, in assay [4], the XI50 was determined as 0.0002.
As to `COc1ccc(CCSCC(=O)c2noc(C(C)(C)C)n2)cc1`, the inhibition in assay [1] is 98%; in assay [2], 70%; in assay [3] it was 38%. Also, the XI50 in assay [4] was determined as 0.0057.
As for `COc1ccc(CCCCC(=O)c2noc(C(C)(C)C)n2)cc1`, the inhibition is 64% in assay [1], 52% in assay [2] and 35% in assay [3].
Consider `COc1ccc(CCSCC(=O)C(F)(F)F)cc1`, for which the inhibition in assay [1] was 96%; in assay [2] it was 60%; in assay [3] it was below 25%. Moreover, in assay [4], the XI50 was found to be 9e-05.
The matching figures for `COc1ccc(CCSCC(=O)C(F)(F)C(F)(F)F)cc1`: 100%, 61%, 28% and 0.00012.
For `O=C(CSCCc1ccccc1)C(F)(F)C(F)(F)F` the same measures were 99%, below 25%, below 25% and 0.00015.

The record behind these values is ChEMBL document CHEMBL3817820, “Development of Potent and Selective Inhibitors for Group VIA Calcium-Independent Phospholipase A2 Guided by Molecular Dynamics and Structure-Activity Relationships” (J Med Chem, 2016).
